Measurements reported in ChEMBL document CHEMBL1140087, “Synthesis and structure-activity relationship studies of cytotoxic ester and ether anhydrovinblastine derivatives” (J Nat Prod, 2008).

Key:
HeLa = assay: Cytotoxicity against human HeLa cells after 72 hrs by SRB assay; format: functional, cell-based
Method in brief: (§1)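 Ditartrate salts tested. ATCC cells seeded at 6000/well, attached overnight, then exposed in triplicate to graded concentrations at 37 °C for 72 h. Fixed with 10% trichloroacetic acid for 60 min at 4 °C, stained with 0.4% w/v SRB in 1% acetic acid for 15 min, dye solubilised in Tris buffer, A515 read. IC50 for 50% growth inhibition by Logit method. Anhydrovinblastine as positive control.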

A549 = assay: Cytotoxicity against human A549 cells after 72 hrs by SRB assay; format: functional, cell-based; conditions: A549, 72 h; method in brief: as §1

Structure (SMILES)	IC50 (HeLa)	IC50 (A549)
C=CCOC[C@@]1(O)[C@H](OC(C)=O)[C@]2(CC)C=CCN3CC[C@@]4(c5cc([C@@]6(C(=O)OC)C[C@@H]7C=C(CC)CN(CCc8c6[nH]c6ccccc86)C7)c(OC)cc5N(C)[C@@H]14)[C@@H]32	162 nM	124 nM
CCC1=C[C@@H]2CN(CCc3c([nH]c4ccccc34)[C@@](C(=O)OC)(c3cc4c(cc3OC)N(C)[C@H]3[C@@](O)(COCc5ccc(OC)cc5)[C@H](OC(C)=O)[C@]5(CC)C=CCN6CC[C@]43[C@@H]65)C2)C1	409 nM	702 nM
CCC1=C[C@@H]2CN(CCc3c([nH]c4ccccc34)[C@@](C(=O)OC)(c3cc4c(cc3OC)N(C)[C@H]3[C@@](O)(COC(=O)C5CC5)[C@H](OC(C)=O)[C@]5(CC)C=CCN6CC[C@]43[C@@H]65)C2)C1	38.1 nM	47.9 nM
CCCCOC[C@@]1(O)[C@H](OC(C)=O)[C@]2(CC)C=CCN3CC[C@@]4(c5cc([C@@]6(C(=O)OC)C[C@@H]7C=C(CC)CN(CCc8c6[nH]c6ccccc86)C7)c(OC)cc5N(C)[C@@H]14)[C@@H]32	422 nM	422 nM
CCC1=C[C@@H]2CN(CCc3c([nH]c4ccccc34)[C@@](C(=O)OC)(c3cc4c(cc3OC)N(C)[C@H]3[C@@](O)(COC(=O)Cc5ccccc5)[C@H](OC(C)=O)[C@]5(CC)C=CCN6CC[C@]43[C@@H]65)C2)C1	272 nM	67.4 nM
CCC1=C[C@@H]2CN(CCc3c([nH]c4ccccc34)[C@@](C(=O)OC)(c3cc4c(cc3OC)N(C)[C@H]3[C@@](O)(COC(=O)c5ccc([N+](=O)[O-])cc5)[C@H](OC(C)=O)[C@]5(CC)C=CCN6CC[C@]43[C@@H]65)C2)C1	169 nM	52.3 nM
CCC1=C[C@@H]2CN(CCc3c([nH]c4ccccc34)[C@@](C(=O)OC)(c3cc4c(cc3OC)N(C)[C@H]3[C@@](O)(COC(=O)c5ccc(Cl)cc5)[C@H](OC(C)=O)[C@]5(CC)C=CCN6CC[C@]43[C@@H]65)C2)C1	102 nM	56.7 nM
CCC(=O)OC[C@@]1(O)[C@H](OC(C)=O)[C@]2(CC)C=CCN3CC[C@@]4(c5cc([C@@]6(C(=O)OC)C[C@@H]7C=C(CC)CN(CCc8c6[nH]c6ccccc86)C7)c(OC)cc5N(C)[C@@H]14)[C@@H]32	62.1 nM	39.1 nM
CCC1=C[C@@H]2CN(CCc3c([nH]c4ccccc34)[C@@](C(=O)OC)(c3cc4c(cc3OC)N(C)[C@H]3[C@@](O)(COC(=O)c5ccccc5)[C@H](OC(C)=O)[C@]5(CC)C=CCN6CC[C@]43[C@@H]65)C2)C1	35.6 nM	25.4 nM
CCC1=C[C@@H]2CN(CCc3c([nH]c4ccccc34)[C@@](C(=O)OC)(c3cc4c(cc3OC)N(C)[C@H]3[C@@](O)(COC(C)=O)[C@H](OC(C)=O)[C@]5(CC)C=CCN6CC[C@]43[C@@H]65)C2)C1	35.3 nM	38.2 nM
CCC1=C[C@@H]2CN(CCc3c([nH]c4ccccc34)[C@@](C(=O)OC)(c3cc4c(cc3OC)N(C)[C@H]3[C@@](O)(COC(=O)c5ccccc5Cl)[C@H](OC(C)=O)[C@]5(CC)C=CCN6CC[C@]43[C@@H]65)C2)C1	147 nM	40.5 nM
CCC1=C[C@@H]2CN(CCc3c([nH]c4ccccc34)[C@@](C(=O)OC)(c3cc4c(cc3OC)N(C)[C@H]3[C@@](O)(COC(=O)C(C)C)[C@H](OC(C)=O)[C@]5(CC)C=CCN6CC[C@]43[C@@H]65)C2)C1	87.5 nM	59.9 nM
CCC1=C[C@@H]2CN(CCc3c([nH]c4ccccc34)[C@@](C(=O)OC)(c3cc4c(cc3OC)N(C)[C@H]3[C@@](O)(COC(=O)C(C)(C)C)[C@H](OC(C)=O)[C@]5(CC)C=CCN6CC[C@]43[C@@H]65)C2)C1	96 nM	181 nM
CCC1=C[C@@H]2CN(CCc3c([nH]c4ccccc34)[C@@](C(=O)OC)(c3cc4c(cc3OC)N(C)[C@H]3[C@@](O)(COC(=O)CC(C)C)[C@H](OC(C)=O)[C@]5(CC)C=CCN6CC[C@]43[C@@H]65)C2)C1	175 nM	70.3 nM
CCCOC[C@@]1(O)[C@H](OC(C)=O)[C@]2(CC)C=CCN3CC[C@@]4(c5cc([C@@]6(C(=O)OC)C[C@@H]7C=C(CC)CN(CCc8c6[nH]c6ccccc86)C7)c(OC)cc5N(C)[C@@H]14)[C@@H]32	398 nM	401 nM
CCC1=C[C@@H]2CN(CCc3c([nH]c4ccccc34)[C@@](C(=O)OC)(c3cc4c(cc3OC)N(C)[C@H]3[C@@](O)(COC(=O)c5ccc(OC)cc5)[C@H](OC(C)=O)[C@]5(CC)C=CCN6CC[C@]43[C@@H]65)C2)C1	151 nM	29.7 nM
CCOC[C@@]1(O)[C@H](OC(C)=O)[C@]2(CC)C=CCN3CC[C@@]4(c5cc([C@@]6(C(=O)OC)C[C@@H]7C=C(CC)CN(CCc8c6[nH]c6ccccc86)C7)c(OC)cc5N(C)[C@@H]14)[C@@H]32	220 nM	98 nM
CCC1=C[C@@H]2CN(CCc3c([nH]c4ccccc34)[C@@](C(=O)OC)(c3cc4c(cc3OC)N(C)[C@H]3[C@@](O)(COC(=O)c5ccccc5OC)[C@H](OC(C)=O)[C@]5(CC)C=CCN6CC[C@]43[C@@H]65)C2)C1	154 nM	14.2 nM
